In the library only some 4.2% were active in any assay of this set; here they are far more common.
Rad51 HR inh: Rad51 (human) homologous recombination inhibition | Q06609 | hRad51 DNA strand exchange, fluorescence dequenching | inhibition, % at 10 µM | 200,000 compounds, 0.085% hits;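 active = inhibition above 40% at the single screening dose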;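 also: 0% = DMSO control wells and 100% = blanks with heterologous ssDNA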
Target sequence (Q06609 whole entry, looked up): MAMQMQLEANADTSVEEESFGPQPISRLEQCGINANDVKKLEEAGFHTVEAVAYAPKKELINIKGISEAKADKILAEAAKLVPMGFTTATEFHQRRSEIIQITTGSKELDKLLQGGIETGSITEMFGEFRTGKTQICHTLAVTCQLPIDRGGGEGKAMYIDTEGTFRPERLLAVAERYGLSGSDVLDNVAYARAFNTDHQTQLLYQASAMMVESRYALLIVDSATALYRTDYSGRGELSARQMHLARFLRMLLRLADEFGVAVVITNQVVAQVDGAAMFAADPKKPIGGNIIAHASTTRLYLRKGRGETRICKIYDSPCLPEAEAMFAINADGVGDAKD
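material = hRad51 filaments on single-stranded DNA | timing = filaments 15 min 37 °C, then compound 30 min | signal = FRET fluorescence dequenching, excitation 485 nm, emission 520 nm | benchmarks = control wells and blank wells on each plate | evaluation = percent inhibition relative to plate controls and blanks | compound = 10 µM final, single point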
Cl transport mod: modulates chloride dependent transport by human KCC2 | KCC2 cells, thallium flux FluoZin-2 fluorescence | B-score of Tl+ flux slope (higher = more flux/activation; lower = inhibition) at 10 µM | 190,000 compounds, 2.2% hits;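 active = thallium flux slope and its plate-corrected score both differing from the plate sample mean at a set confidence after two filtering rounds, in either direction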;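 also: slope of fluorescence scaled to starting intensity during 10 to 20 s after thallium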
Autophagy HCS: autophagy modulation, high-content screen; MEF GFP-LC3 puncta imaging; test concentration mostly 10 µM; calls only at 10 µM (by protocol); 190,000 compounds, 0.98% hits; AID 463193;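 active = percentage of spot-positive cells more than 3 SD above its plate mean, without a fluorescence outlier flag or 80% toxicity; inconclusive = no clear call, values can overlap the other calls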;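 also: spot-positive cell cutoff set from DMSO-treated cells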
WT yeast gro inh: growth inhibition of WT yeast, mitochondrial fusion screen; 190,000 compounds, 2.1% hits; mitochondrial fusion phenotypic screen, WT strain; inhibition, % at 10 µM; in the data active = inhibition above about 58%; tested in S. cerevisiae
SKKanGAS inh: SKKanGAS growth inhibition; inhibition, % at 7.5 µM; 300,000 compounds, 1.3% hits; S. pyogenes SKKanGAS, kanamycin growth, BacTiter-Glo, 6 h;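 active = mean replicate score, as percent of positive control median, at least 50; inconclusive = mean below 50 but one replicate at or above 50; inactive = mean and every replicate below 50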;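 also: strain carries kanamycin resistance gene driven by streptokinase promoter and grows in 40 µg/ml kanamycin; loss of luminescence reflects streptokinase promoter inhibition or plain growth inhibition; 0% = median of DMSO wells and 100% = positive control at its reference dose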
Ins promoter up: MIN6 insulin promoter up-regulation | MIN6 insulin promoter-GFP reporter, high-content imaging; active compounds read high | z-score at 5 µM | 190,000 compounds, 0.3% hits;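 active = z-score above 3 at 5 µM with at least 500 cells counted in the well; inconclusive = wells under 500 cells, flagged as cytotoxic or low count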
KCC2 sec1: confirmation of human KCC2 transport modulators; shares compounds with Cl transport mod; HEK293-KCC2, thallium flux, FluoZin2 fluorescence; active compounds read high; normalised thallium flux (F/F0 slope) at 10 µM; 3,700 compounds, 15% hits; AID 1713;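 active = thallium flux slope above the same plate's solvent-only control mean plus 3 SD; inconclusive = the two replicate wells disagree; inactive = no significant difference from solvent-only control wells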
KCC2 bumet counter: bumetanide-insensitive thallium flux in KCC2 cells with ouabain, counter-screen; normalized thallium flux at 10 µM; shares compounds with Cl transport mod; AID 1714; HEK293-KCC2 + bumetanide/ouabain, thallium flux FluoZin2; active compounds read high; 3,700 compounds, 49% hits;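 active = thallium entry rate above the same plate's blocked-transporter control wells by more than 3 SD; inconclusive = the two repeat wells disagree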;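 also: raw slope of fluorescence over initial fluorescence between 10 and 20 s after thallium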
KCC2 sec2: confirmation of human KCC2 transport modulators; shares compounds with Cl transport mod; normalized thallium flux at 10 µM; 3,700 compounds, 23% hits; HEK293-KCC2, thallium flux FluoZin2 fluorescence; actives lie on both sides; F/F0 rise rate, 10–20 s post-thallium;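 active = thallium flux slope more than 3 SD above or below the plate's solvent-only control mean, mostly below; inconclusive = the two repeat wells disagreed; inactive = no significant shift from solvent-only controls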;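 also: raw slope with 0.1% DMSO as baseline and bumetanide as block control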
HEK counter1: parental HEK flux effect, counter-screen; AID 1716; 3,700 compounds, 46% hits; HEK293 parental cells, thallium flux FluoZin2, ouabain; baseline-ratio fluorescence slope, 10–20 s after thallium; thallium flux rate (normalised fluorescence) at 10 µM; shares compounds with Cl transport mod;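 active = thallium flux rate significantly above the same plate's solvent-only control wells, beyond their mean plus 3 SD; inconclusive = the two replicate wells gave conflicting results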
KCC2 ouabain: confirmation of human KCC2 modulators with ouabain; shares compounds with Cl transport mod; HEK293-KCC2, thallium flux FluoZin2 fluorescence; bidirectional: low = inhibitor, high = activator; raw Tl+ flux slope (below DMSO = inhibition, above = activation) at 10 µM; 3,700 compounds, 48% hits; AID 1717;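 active = thallium flux slope beyond 3 SD from same-plate DMSO control mean in most replicates, usually higher, sometimes lower; inconclusive = repeat tests gave conflicting results; inactive = no significant difference from controls in most replicates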;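 also: slope of initial-normalized fluorescence between seconds 10 and 20 after thallium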
HEK293 Tl flux2: counter-screen for KCC2 modulators: effect in parental HEK293 cells. shares compounds with Cl transport mod. thallium flux FluoZin-2 fluorescence slope. thallium flux slope at 10 µM. 3,700 compounds, 33% hits;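 active = thallium flux slope above the same plate's solvent-control mean plus 3 SD in both duplicate wells; inconclusive = duplicate wells that disagreed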;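 also: run without ouabain in cells lacking the KCC2 cotransporter; slope of fluorescence scaled to its starting value between 10 and 20 s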
The depositor's hits bear a star; i = inactive; ? = inconclusive; . = no result given.

SMILES | Rad51 HR inh | Cl transport mod | Autophagy HCS | WT yeast gro inh | SKKanGAS inh | Ins promoter up | KCC2 sec1 | KCC2 bumet counter | KCC2 sec2 | HEK counter1 | KCC2 ouabain | HEK293 Tl flux2
COc1ccc(Cl)cc1NC(=O)Nc1ccc(C(=O)N2CCOCC2)cc1 | . | . | . | . | 6.9 | . | . | . | . | . | . | .
Cc1cc(C=C2C(=O)c3ccccc3C2=O)c(C)n1-c1ccc(C(=O)O)cc1 | -18.2 | -2.12 | i | 5.9 | 25.9 | -0.28 | . | . | . | . | . | .
O=C(CN1C(=O)COc2ccc(Cl)cc21)Nc1ccccn1 | . | . | . | . | -4.5 | . | . | . | . | . | . | .
CC1=CC(C)(C)n2c(O)c(N=NC(N)=S)c3cc(C)cc1c32 | 5.6 | 8.7* | i | -10.8 | -9.2 | -0.33 | 0.0124* | 0.033* | 0.0305 | 0.0164* | ? | 0.0109*
COc1cc(C2Nc3ccccc3C(=O)N2c2ccccc2OC)ccc1O (centres undefined) | . | -0.55 | i | -26.9 | -3.8 | 1.31 | . | . | . | . | . | .
Cc1cnc(C(=O)OCC(=O)Nc2cc(-c3ccccc3)nn2-c2ccccc2)cn1 | . | . | . | . | 4.4 | . | . | . | . | . | . | .
CCc1noc(C)c1C(=O)OCC(=O)Nc1c(F)cccc1F | . | . | . | . | -2.0 | . | . | . | . | . | . | .
CSc1ccccc1NC(=S)N/N=C/c1cccn1Cc1ccc(F)cc1 | 1.4 | 4.14* | i | 64.7* | 44.4 | -1.05 | 0.00592 | 0.0106* | 0.0315 | 0.0106* | 0.0216 | 0.0135*
COc1ccc(NS(=O)(=O)c2cc(NC(=O)c3ccc(C)s3)ccc2N2CCOCC2)cc1 | -15.0 | 0.445 | . | . | 8.3 | -1.57 | . | . | . | . | . | .
Cc1cc(C(F)(F)F)nc(SCC(=O)Nc2c(C)n(C)n(-c3ccccc3)c2=O)n1 | . | . | . | . | 2.9 | . | . | . | . | . | . | .
O=S(=O)(NC(=S)NC1CCCCC1)c1ccc(Cl)cc1 | . | 10.5* | i | 0.2 | -7.7 | -0.17 | 0.0167 | 0.0198* | 0.0323 | 0.02* | 0.0251* | 0.0218*
O=c1c2ccccc2nnn1Cc1ccccn1 | 2.0 | -4.98* | i | 9.2 | -2.1 | 0.26 | 0.0106 | ? | 0.033 | 0.00759 | 0.0221 | 0.0105
CC12CC(NC(=O)N1c1cccc(C(=O)NCc3ccccc3)c1)c1ccccc1O2 (centres undefined) | . | . | i | -12.8 | -6.1 | . | 0.00719 | ? | 0.0303 | 0.00737 | 0.0195 | 0.0115
COc1ccc(/C=C/C(=O)NC(=S)NNC(=O)c2cc(OC)c(OC)c(OC)c2)cc1 | 18.4 | 4.46* | . | . | 101.2* | -1.26 | 0.00944 | ? | 0.0317 | 0.00419 | 0.0209 | 0.0103
CCOC(=O)c1[nH]c2ccc(Br)cc2c1NC(=O)CCN1CCC(C(=O)OCC)CC1 | 9.3 | -0.00541 | i | -3.0 | -1.4 | 0.4 | 0.00909 | 0.00638 | ? | 0.00785 | 0.0178 | 0.0106
N#Cc1c(-c2ccccc2Cl)cc(-c2ccccc2)[nH]c1=S | -0.5 | 17.1* | i | -9.7 | 7.1 | 0.49 | 0.0152* | 0.028* | 0.0376 | 0.0225* | 0.0348* | 0.0135*
NS(=O)(=O)c1cc(C(=O)N=Nc2c(O)[nH]c3ccccc23)ccc1Cl | -0.1 | 0.156 | . | . | 3.5 | -0.15 | . | . | . | . | . | .
O=C(NNS(=O)(=O)c1ccc(Cl)cc1)NC1CCCCC1 | -4.2 | . | i | 5.8 | 1.0 | . | . | . | . | . | . | .
Cc1nn(C)c(C(=O)NNC(=O)NC2CCCCC2)c1Cl | . | . | . | . | -6.6 | . | . | . | . | . | . | .

Screening data from PubChem.
